Experimental data from article PMC5508335 (Journal of Veterinary Internal Medicine, 2017).

What was measured:
[1] = tested on: dogs with spontaneously-arising glioma and meningioma; type: in vivo, dog; details: six dogs
Procedure, shortened: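 Dogs with spontaneously arising glioma or meningioma received the oral test compound together with conventional therapies. Tolerability was assessed, with serial clinical and MRI outcome assessments.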

[2] = tested on: canine, human, and murine glioma cell lines; experiment: In vitro sensitivity of glioma cell lines; type: cell-based; details: monotherapy, biologically relevant exposures
Procedure, shortened: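 Murine, canine and human glioma cell lines were tested for in vitro sensitivity to the test compound and to radiation, each given as monotherapy. PC-3 expression in the same lines was also evaluated.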

dogs with EPI = experiment: Oral cobalamin supplementation in dogs with EPI, serum cobalamin; type: in vivo, dog; details: daily cyanocobalamin tablets, 28–199 days; 10 dogs; at inclusion 204
Procedure, shortened: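 Dogs entered with EPI diagnosed by subnormal serum cTLI (reference 5–35 μg/L) and an initial serum cobalamin of 350 ng/L or less (reference 234–811 ng/L). All received daily oral cyanocobalamin tablets at 1 mg/tablet.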

dogs with MUE = experiment: Retrospective survival of dogs with MUE given cytarabine CRI; type: in vivo, dog; details: 22 dogs, at least 1 CRI treatment; range 61 – 1312
diabetic cats = experiment: One-year randomized trial of insulin types in diabetic cats; type: in vivo, cat; details: BID insulin, glargine=24, PZIR=22
[3] = tested on: healthy purpose-bred cats; details: in vivo
thyroid TT4 response = experiment: TSH stimulation test, serum TT4; type: in vivo, dog; details: 6 dogs, oral hydrocortisone for 90 days

C=CCc1cccc(/C=N/NC(=O)CN2CCN(Cc3ccccc3)CC2)c1O [PAC‐1]
partial responses [1]: 3 dogs | in vitro sensitivity of glioma cell lines [2]: show in vitro sensitivity

cyanocobalamin [CBL]
median serum CBL concentration after supplementation (dogs with EPI): 1,113 ng/L

Nc1ccn([C@@H]2O[C@H](CO)[C@@H](O)[C@@H]2O)c(=O)n1 [cytarabine]
Survival, median (dogs with MUE): 258.5 days

PZIR: human-recombinant protamine zinc insulin
cats achieving remission (diabetic cats): 23%

Cc1cccc([C@H](C)c2cnc[nH]2)c1C [dexmedetomidine]
cats with successful emesis [3]: 58%

C[C@]12CCC(=O)C=C1CC[C@@H]1[C@@H]2[C@@H](O)C[C@@]2(C)[C@H]1CC[C@]2(O)C(=O)CO [hydrocortisone]
mean basal serum TT4 concentration (thyroid TT4 response): 0.32 µg/dL
